# Laboratory results as given in PubChem BioAssay AID623962 (The Scripps Research Institute Molecular Screening Center, 2012).
# Values joined by “and” are separate entries in the source; they are usually repeats but may differ in a detail not shown here. Equal values may be shown once. Active and inactive are the calls of the source.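 The calls were made as follows: active = mean inhibition at 10 µM of 50% or more; inactive = mean inhibition at 10 µM below 50%.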
# Test system: Huh-7.5 HCV Rluc replicon, luciferase luminescence, 72 h
# Experiment: inhibition of HCV replicon replication, late-stage follow-up, orthogonal assay for HCV NS3 helicase inhibitor project, cell-based, luminescence, Renilla luciferase replicon (AID 623962)
# Conditions: at 10 µM; active compounds read high
# Procedure, shortened: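 Material: Huh-7.5 human hepatoma cells with HCV replicon–Renilla luciferase fusion. Incubation: 4-5 h attachment, 72 h compound exposure at 37 °C. Measured by: Renilla luciferase luminescence from cell lysate after freeze/thaw lysis. Controls: DMSO-treated cells as uninhibited reference.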
row,SMILES,inhibition
1,Cc1ccc2nc(-c3ccc(NC(=O)c4ccc(NC(=O)c5ccc(N)cc5)cc4)cc3)sc2c1S(=O)(=O)O,-42% (inactive)
2,COc1cccc2c(=O)c3cc(Cl)cc(C(=O)Nc4cc(Cl)ccn4)c3[nH]c12,73%
3,Cc1cc2sc(-c3ccc4nc(-c5ccc(N)cc5)sc4c3)nc2cc1S(=O)(=O)O,28% (inactive)
4,Cc1ccc2nc(-c3ccc4nc(-c5ccc(NC(=O)c6ccc(CNC(=O)OCC7c8ccccc8-c8ccccc87)cc6)cc5)sc4c3)sc2c1S(=O)(=O)O,48% (inactive)
5,Cc1ccc2nc(-c3ccc(NC(=O)c4ccc(NC(=O)Nc5ccccc5)cc4)cc3)sc2c1S(=O)(=O)O,-64% (inactive)
6,Cc1ccc2nc(-c3ccc(NC(=O)c4ccc(NS(=O)(=O)c5ccccc5)cc4)cc3)sc2c1S(=O)(=O)O,-73% (inactive)
7,Cc1ccc2nc(-c3ccc4nc(NC(=O)c5ccc6ncoc6c5)sc4c3)sc2c1,90%
8,Cc1ccc2nc(-c3ccc4nc(-c5ccc(NC(=S)Nc6ccccc6)cc5)sc4c3)sc2c1S(=O)(=O)O,9% (inactive)
9,O=C(CCCCCCC(=O)Nc1ccc(-c2nc3ccccc3[nH]2)cc1)Nc1ccc(-c2nc3ccccc3[nH]2)cc1,96%
10,Cc1ccc2nc(-c3ccc4nc(-c5ccc(NC(=O)c6cc(C(F)(F)F)cc(C(F)(F)F)c6)cc5)sc4c3)sc2c1S(=O)(=O)O,60%
11,Cc1ccc2nc(-c3ccc4nc(-c5ccc(NC(=O)c6ccc7ncoc7c6)cc5)sc4c3)sc2c1S(=O)(=O)O,15% (inactive)
12,Cc1ccc2nc(-c3ccc(NC(=O)c4ccc(NC(=O)c5ccccc5)cc4)cc3)sc2c1S(=O)(=O)O,19% (inactive)
13,Cc1ccc2nc(-c3ccc4nc(-c5ccc(NC(=O)c6cccc(Cl)c6)cc5)sc4c3)sc2c1S(=O)(=O)O,54%
14,COc1ccc(NC(=O)Nc2ccc(-c3nc4ccc(-c5nc6ccc(C)c(S(=O)(=O)O)c6s5)cc4s3)cc2)cc1,21% (inactive)
15,Cc1ccc2nc(-c3ccc4nc(-c5ccc6nc(-c7ccc(N)cc7)sc6c5)sc4c3)sc2c1S(=O)(=O)O (tested in a mixture with another compound),0% (inactive)
16,COc1ccc(S(=O)(=O)Nc2ccc(-c3nc4ccc(-c5nc6ccc(C)c(S(=O)(=O)O)c6s5)cc4s3)cc2)cc1,44% (inactive)
17,Cc1ccc2nc(-c3ccc(NC(=O)c4ccc(C(F)(F)F)cc4)cc3)sc2c1S(=O)(=O)O,11% (inactive)
18,Cc1ccc2nc(-c3ccc4nc(-c5ccc(NC(=O)c6cc(F)ccc6C(F)(F)F)cc5)sc4c3)sc2c1S(=O)(=O)O,61%
19,CCOc1ccc2c(NNC(=O)c3cnccn3)c3c(nc2c1)CCCC3,81%
20,Cc1cc(C(O)(c2ccc(Nc3ccccc3)cc2)c2ccc(Nc3ccc(S(=O)(=O)O)cc3)cc2)ccc1N (stereo unspecified),23% (inactive)
21,Cc1ccc2nc(-c3ccc4nc(-c5ccc(NC(=O)c6ccc(N(C)C)cc6)cc5)sc4c3)sc2c1S(=O)(=O)O,22% (inactive)
22,Cc1ccc2nc(-c3ccc4nc(-c5ccc6nc(-c7ccc(N)cc7)sc6c5)sc4c3)sc2c1S(=O)(=O)O,59%
23,Cc1ccc2nc(-c3ccc4nc(-c5ccc(NC(=O)c6cccnc6)cc5)sc4c3)sc2c1S(=O)(=O)O,51%
24,Cc1ccc(NC(=O)Nc2ccc(-c3nc4ccc(-c5nc6ccc(C)c(S(=O)(=O)O)c6s5)cc4s3)cc2)cc1,43% (inactive)

row,SMILES,inhibition
1,Cc1ccc2nc(-c3ccc4nc(-c5ccc(NC(=O)c6ccc(Cl)cc6)cc5)sc4c3)sc2c1S(=O)(=O)O,42% (inactive)
2,Cc1ccc2nc(-c3ccc4nc(-c5ccc(NC(=O)c6ccccc6)cc5)sc4c3)sc2c1S(=O)(=O)O,45% (inactive)
3,Cc1ccc2nc(-c3ccc4nc(-c5ccc6nc(-c7ccc8nc(-c9ccc(N)cc9)sc8c7)sc6c5)sc4c3)sc2c1S(=O)(=O)O,0% (inactive) and 45% (inactive)
4,Cc1ccc2nc(-c3ccc4nc(-c5ccc(NC(=O)c6ccccc6C(F)(F)F)cc5)sc4c3)sc2c1S(=O)(=O)O,0% (inactive)
5,Cc1ccc2nc(-c3ccc4nc(-c5ccc(NC(=O)c6cc(F)cc(C(F)(F)F)c6)cc5)sc4c3)sc2c1S(=O)(=O)O,51%
6,Cc1ccc2nc(-c3ccc4nc(-c5ccc(NC(=O)c6ccc7nc(-c8ccc(N)cc8)sc7c6)cc5)sc4c3)sc2c1S(=O)(=O)O,37% (inactive)
7,Cc1ccc2nc(-c3ccc4nc(-c5ccc(NC(=O)c6ccc(Cl)c(Cl)c6)cc5)sc4c3)sc2c1S(=O)(=O)O,43% (inactive)
8,Cc1ccc2nc(-c3ccc4nc(-c5ccc(NC(=O)c6ccc(C(F)(F)F)c(F)c6)cc5)sc4c3)sc2c1S(=O)(=O)O,48% (inactive)
9,Cc1cc2sc(-c3ccc(N)cc3)nc2cc1S(=O)(=O)O,0% (inactive)
10,Cc1ccc2nc(-c3ccc4nc(-c5ccc(NC(=O)Nc6ccccc6)cc5)sc4c3)sc2c1S(=O)(=O)O,-18% (inactive)
11,O=C(Nc1nc2ccc(Br)cc2s1)c1ccc2ncsc2c1,25% (inactive)
12,Cc1ccc2nc(-c3ccc4nc(-c5ccc(NC(=O)c6cc(C(F)(F)F)ccc6F)cc5)sc4c3)sc2c1S(=O)(=O)O,39% (inactive)
13,Cc1ccc2nc(-c3ccc4nc(-c5ccc(NC(=O)c6cccc(C(F)(F)F)c6)cc5)sc4c3)sc2c1S(=O)(=O)O,41% (inactive)
14,Cc1ccc2nc(-c3ccc4nc(-c5ccc(NC(=O)c6ccc(C(C)(C)C)cc6)cc5)sc4c3)sc2c1S(=O)(=O)O,51%
15,Cc1ccc2nc(-c3ccc4nc(-c5ccc(NC(=O)c6ccncc6)cc5)sc4c3)sc2c1S(=O)(=O)O,59%
16,Cc1ccc2nc(-c3ccc4nc(-c5ccc(NC(=O)c6ccc(N)cc6)cc5)sc4c3)sc2c1S(=O)(=O)O,33% (inactive)
17,Cc1ccc2nc(-c3ccc4nc(-c5ccc(NC(=O)Nc6ccc(C(F)(F)F)cc6)cc5)sc4c3)sc2c1S(=O)(=O)O,7% (inactive)
18,Cc1ccc2nc(-c3ccc4nc(-c5ccc(NCc6ccccc6)cc5)sc4c3)sc2c1S(=O)(=O)O,-64% (inactive)
19,Cc1ccc2c(sc(-c3ccc4c(c3)sc(-c3ccc5c(c3)sc(-c3ccc(N(C)C)cc3)[n+]5C)[n+]4C)[n+]2C)c1S(=O)(=O)O (tested in a mixture with another compound),-16% (inactive)
20,Cc1ccc2nc(-c3ccc4nc(-c5ccc(NC(=O)Nc6ccc(Cl)cc6)cc5)sc4c3)sc2c1S(=O)(=O)O,35% (inactive)
21,COc1ccc2sc(NC(=O)c3ccc4ncsc4c3)nc2c1,60%
22,CC(=O)Nc1ccc(-c2nc3ccc(-c4nc5ccc(C)c(S(=O)(=O)O)c5s4)cc3s2)cc1,26% (inactive)
23,Cc1ccc2nc(-c3ccc4nc(-c5ccc(NC(=O)c6ccc(Br)cc6)cc5)sc4c3)sc2c1S(=O)(=O)O,7% (inactive)
24,Cc1ccc2nc(-c3ccc(NC(=S)Nc4ccccc4Br)cc3)sc2c1,80%

row,SMILES,inhibition
1,CCN(CC)c1ccc(-c2nc3ccc(-c4nc5ccc(C)c(S(=O)(=O)O)c5s4)cc3s2)cc1,0% (inactive)
2,CN1CCN(Cc2cc(CN3CCN(C)CC3)c(O)c(=O)c(CN3CCN(C)CC3)c2)CC1,46% (inactive)
3,Cc1ccc2nc(-c3ccc(NC(=O)c4ccc(N)cc4)cc3)sc2c1S(=O)(=O)O,21% (inactive)
4,Cc1ccc2nc(-c3ccc4nc(-c5ccc(NC(=O)c6ccc7nc(-c8ccc(NC(=O)OCC9c%10ccccc%10-c%10ccccc%109)cc8)sc7c6)cc5)sc4c3)sc2c1S(=O)(=O)O,42% (inactive) and 44% (inactive)
5,Cc1ccc2nc(-c3ccc(NC(=O)c4ccc(NC(=O)c5ccc(NC(=O)OCC6c7ccccc7-c7ccccc76)cc5)cc4)cc3)sc2c1S(=O)(=O)O,-14% (inactive)
6,Cc1ccc2nc(-c3ccc(N)cc3)sc2c1S(=O)(=O)O,0% (inactive)
7,Cc1ccc2nc(-c3ccc4nc(-c5ccc(N(C)C(=O)c6ccc7ccccc7c6)cc5)sc4c3)sc2c1S(=O)(=O)O,24% (inactive)
8,CCOc1ccc2nc(NC(=O)c3ccc4ncsc4c3)sc2c1,99%
9,Cc1ccc2nc(-c3ccc(NC(=O)c4ccc(NC(=O)c5ccc(C(F)(F)F)cc5)cc4)cc3)sc2c1S(=O)(=O)O,4% (inactive)
10,COC(=O)c1ccc(C(=O)Nc2ccc(-c3nc4ccc(-c5nc6ccc(C)c(S(=O)(=O)O)c6s5)cc4s3)cc2)cc1,40% (inactive)
11,Cc1ccc2nc(-c3ccc4nc(-c5ccc(NC(=O)c6c(F)cccc6C(F)(F)F)cc5)sc4c3)sc2c1S(=O)(=O)O,55%
12,Cc1ccc2nc(-c3ccc4nc(-c5ccc(NC(=O)c6cccc7ccccc67)cc5)sc4c3)sc2c1S(=O)(=O)O,-9% (inactive)
13,Cc1ccc2nc(-c3ccc(NC(=O)c4ccc(NC(=O)OCC5c6ccccc6-c6ccccc65)cc4)cc3)sc2c1S(=O)(=O)O,31% (inactive)
14,CCN(CC)c1ccc(-c2nc3ccc(C)c(S(=O)(=O)O)c3s2)cc1,0% (inactive)
15,Cc1ccc(C(=O)Nc2ccc(-c3nc4ccc(-c5nc6ccc(C)c(S(=O)(=O)O)c6s5)cc4s3)cc2)cc1,52%
16,O=C(Nc1ccc(-c2nc3ccccc3[nH]2)cc1)c1ccc2ncsc2c1,-7% (inactive)
17,Cc1ccc2nc(-c3ccc4nc(-c5ccc(NS(=O)(=O)c6ccc(C(F)(F)F)cc6)cc5)sc4c3)sc2c1S(=O)(=O)O,-7% (inactive)
18,Cc1ccc2nc(-c3ccc4nc(-c5ccc(NC(=O)c6ccc(C(F)(F)F)cc6)cc5)sc4c3)sc2c1S(=O)(=O)O,44% (inactive)
19,Cc1ccc2nc(-c3ccc4nc(-c5ccc(NC(=O)c6ccc(F)cc6)cc5)sc4c3)sc2c1S(=O)(=O)O,50%
20,Cc1ccc2nc(-c3ccc(NC(=O)c4ccc(NC(=S)Nc5ccccc5)cc4)cc3)sc2c1S(=O)(=O)O,-13% (inactive)
21,Cc1ccc2nc(-c3ccc4nc(-c5ccc(NC(=O)c6cccc(C(F)(F)F)c6F)cc5)sc4c3)sc2c1S(=O)(=O)O,48% (inactive)
22,Cc1ccc2nc(-c3ccc4nc(-c5ccc(NC(=O)c6ccc(NC(=O)OCC7c8ccccc8-c8ccccc87)cc6)cc5)sc4c3)sc2c1S(=O)(=O)O,57%
23,Cc1ccc2nc(-c3ccc4nc(-c5ccc(NC(=O)Nc6ccc(F)cc6)cc5)sc4c3)sc2c1S(=O)(=O)O,17% (inactive)
